In brackets after ≈: the same amount, converted by molar mass.
Legend:
[1] = system: Aeromonas allosaccharophila; test: Antimicrobial activity against Aeromonas allosaccharophila AL-1 expressing beta-lactamase PER6 by agar dilution method; format: functional
Outline: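 The test organism was environmental isolate AL-1, recovered from Seine River water on MacConkey agar containing ceftazidime (2 μg/ml). It was identified by API 32GN and 16S rRNA gene sequencing. MICs were determined by agar dilution on Mueller-Hinton agar and interpreted by CLSI guidelines.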

Escherichia coli [2] = test: Antimicrobial activity against Escherichia coli DH10B harboring recombinant Aeromonas allosaccharophila AL-1 beta-lactamase PER6 by agar dilution method; format: functional; conditions: K-12 DH10B
Escherichia coli [3] = test: Antimicrobial activity against Escherichia coli DH10B harboring recombinant Aeromonas allosaccharophila AL-1 beta-lactamase PER1 by agar dilution method; format: functional; conditions: K-12 DH10B
Escherichia coli [4] = test: Antimicrobial activity against Escherichia coli DH10B harboring recombinant Aeromonas allosaccharophila AL-1 beta-lactamase PER2 by agar dilution method; format: functional; conditions: K-12 DH10B
Escherichia coli [5] = test: Antimicrobial activity against Escherichia coli DH10B by agar dilution method; format: functional; conditions: K-12 DH10B
Outline: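 MICs measured by agar dilution on Mueller-Hinton agar plates, the method used for imipenem and imipenem combined with clavulanate; other MICs were obtained by Etest. Results were interpreted according to CLSI guidelines. Test strains were E. coli DH10B recombinants carrying cloned PER-1, PER-2 or PER-6 β-lactamase genes.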

[6] = system: Aeromonas allosaccharophila; test: Ratio of Kcat to Km for Aeromonas allosaccharophila AL-1 beta-lactamase PER2
[7] = substrate: CC(=O)OCC1=C(C(=O)O)N2C(=O)[C@@H](NC(=O)Cc3cccs3)[C@H]2SC1; test: (§1) Activity at Aeromonas allosaccharophila AL-1 beta-lactamase PER6
Outline: (§2)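 PER-6 enzyme was purified from a crude extract of E. coli DH10B(pPER-6). Purification used cation exchange on S-Sepharose at pH 6.8, then anion exchange on Q-Sepharose at pH 8. Purity was >90% by SDS-PAGE. The purified enzyme was used for hydrolysis and inhibition measurements.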

[8] = substrate: CC(C)(O/N=C(\C(=O)N[C@@H]1C(=O)N2C(C(=O)[O-])=C(C[n+]3ccccc3)CS[C@H]12)c1csc(N)n1)C(=O)O; test: as §1; outline: as §2
[9] = substrate: CC1(C)S[C@@H]2[C@H](NC(=O)Cc3ccccc3)C(=O)N2[C@H]1C(=O)O; test: as §1; outline: as §2
[10] = substrate: CC1(C)S[C@@H]2[C@H](NC(=O)[C@H](C(=O)O)c3ccsc3)C(=O)N2[C@H]1C(=O)O; test: as §1; outline: as §2
[11] = substrate: CC1(C)S[C@@H]2[C@H](NC(=O)[C@H](N)c3ccccc3)C(=O)N2[C@H]1C(=O)O; test: as §1; outline: as §2
[12] = substrate: CCN1CCN(C(=O)N[C@@H](C(=O)N[C@@H]2C(=O)N3[C@@H]2SC(C)(C)[C@@H]3C(=O)O)c2ccccc2)C(=O)C1=O; test: as §1; outline: as §2
[13] = substrate: CO/N=C(\C(=O)N[C@@H]1C(=O)N2C(C(=O)O)=C(COC(C)=O)CS[C@H]12)c1csc(N)n1; test: as §1; outline: as §2
[14] = substrate: CO/N=C(\C(=O)N[C@@H]1C(=O)N2C(C(=O)[O-])=C(C[N+]3(C)CCCC3)CS[C@H]12)c1csc(N)n1; test: as §1; outline: as §2
[15] = substrate: CO/N=C(\C(=O)N[C@@H]1C(=O)N2C(C(=O)[O-])=C(C[n+]3cccc4c3CCC4)CS[C@H]12)c1csc(N)n1; test: as §1; outline: as §2
[16] = substrate: C[C@@H](O)[C@H]1C(=O)N2C(C(=O)O)=C(SCCNC=N)C[C@H]12; test: as §1; outline: as §2
[17] = substrate: C[C@@H](O)[C@H]1C(=O)N2C(C(=O)O)=C(S[C@@H]3CN[C@H](C(=O)N(C)C)C3)[C@H](C)[C@H]12; test: as §1; outline: as §2
[18] = substrate: C[C@@H](O)[C@H]1C(=O)N2C(C(=O)O)=C(S[C@@H]3CN[C@H](C(=O)Nc4cccc(C(=O)O)c4)C3)[C@H](C)[C@H]12; test: as §1; outline: as §2
[19] = substrate: C[C@H]1[C@H](NC(=O)/C(=N\OC(C)(C)C(=O)O)c2csc(N)n2)C(=O)N1S(=O)(=O)O; test: as §1; outline: as §2
[20] = substrate: CC(=O)OCC1=C(C(=O)O)N2C(=O)[C@@H](NC(=O)Cc3cccs3)[C@H]2SC1; test: (§3) Ratio of Kcat to Km for Aeromonas allosaccharophila AL-1 beta-lactamase PER6; outline: as §2
[21] = substrate: CC(C)(O/N=C(\C(=O)N[C@@H]1C(=O)N2C(C(=O)[O-])=C(C[n+]3ccccc3)CS[C@H]12)c1csc(N)n1)C(=O)O; test: as §3; outline: as §2
[22] = substrate: CC1(C)S[C@@H]2[C@H](NC(=O)Cc3ccccc3)C(=O)N2[C@H]1C(=O)O; test: as §3; outline: as §2
[23] = substrate: CC1(C)S[C@@H]2[C@H](NC(=O)[C@H](C(=O)O)c3ccsc3)C(=O)N2[C@H]1C(=O)O; test: as §3; outline: as §2
[24] = substrate: CC1(C)S[C@@H]2[C@H](NC(=O)[C@H](N)c3ccccc3)C(=O)N2[C@H]1C(=O)O; test: as §3; outline: as §2
[25] = substrate: CCN1CCN(C(=O)N[C@@H](C(=O)N[C@@H]2C(=O)N3[C@@H]2SC(C)(C)[C@@H]3C(=O)O)c2ccccc2)C(=O)C1=O; test: as §3; outline: as §2
[26] = substrate: CO/N=C(\C(=O)N[C@@H]1C(=O)N2C(C(=O)O)=C(COC(C)=O)CS[C@H]12)c1csc(N)n1; test: as §3; outline: as §2
[27] = substrate: CO/N=C(\C(=O)N[C@@H]1C(=O)N2C(C(=O)[O-])=C(C[N+]3(C)CCCC3)CS[C@H]12)c1csc(N)n1; test: as §3; outline: as §2
[28] = substrate: CO/N=C(\C(=O)N[C@@H]1C(=O)N2C(C(=O)[O-])=C(C[n+]3cccc4c3CCC4)CS[C@H]12)c1csc(N)n1; test: as §3; outline: as §2
[29] = substrate: C[C@@H](O)[C@H]1C(=O)N2C(C(=O)O)=C(SCCNC=N)C[C@H]12; test: as §3; outline: as §2
[30] = substrate: C[C@@H](O)[C@H]1C(=O)N2C(C(=O)O)=C(S[C@@H]3CN[C@H](C(=O)N(C)C)C3)[C@H](C)[C@H]12; test: as §3; outline: as §2
[31] = substrate: C[C@@H](O)[C@H]1C(=O)N2C(C(=O)O)=C(S[C@@H]3CN[C@H](C(=O)Nc4cccc(C(=O)O)c4)C3)[C@H](C)[C@H]12; test: as §3; outline: as §2
[32] = substrate: C[C@H]1[C@H](NC(=O)/C(=N\OC(C)(C)C(=O)O)c2csc(N)n2)C(=O)N1S(=O)(=O)O; test: as §3; outline: as §2

Question: Which MIC [1] does the source give for `CO/N=C(\C(=O)N[C@@H]1C(=O)N2C(C(=O)[O-])=C(C[n+]3cccc4c3CCC4)CS[C@H]12)c1csc(N)n1` [CEFPIROME] here?
Answer: 0.5 µg/mL (≈ 0.972 µM)

Question: And the MIC (Escherichia coli [2])?
Answer: 8 µg/mL

Question: What about the MIC (Escherichia coli [3]) of the same molecule?
Answer: 16 µg/mL

Question: What about the MIC (Escherichia coli [4]) of the same molecule?
Answer: 16 µg/mL

Question: What about the MIC (Escherichia coli [5]) of the same molecule?
Answer: 0.06 µg/mL (≈ 0.117 µM)

Question: How did the MIC [1] turn out when `CO/N=C(\C(=O)N[C@@H]1C(=O)N2C(C(=O)[O-])=C(C[N+]3(C)CCCC3)CS[C@H]12)c1csc(N)n1` was run?
Answer: 0.5 µg/mL (≈ 1.04 µM)

Question: And the MIC (Escherichia coli [2])?
Answer: 32 µg/mL

Question: And the MIC (Escherichia coli [3])?
Answer: 16 µg/mL

Question: And the MIC (Escherichia coli [4])?
Answer: 32 µg/mL

Question: And the kcat/Km [6]?
Answer: 20000 M⁻¹ s⁻¹

Question: `C[C@@H](O)[C@H]1C(=O)N2C(C(=O)O)=C(S[C@@H]3CN[C@H](C(=O)N(C)C)C3)[C@H](C)[C@H]12` [MEROPENEM] was tested. Which MIC [1] did it give?
Answer: 0.06 µg/mL (≈ 0.156 µM)

Question: And the MIC (Escherichia coli [3])?
Answer: 0.03 µg/mL

Question: And the MIC (Escherichia coli [4])?
Answer: 0.03 µg/mL

Question: What about the MIC (Escherichia coli [5]) of the same molecule?
Answer: 0.06 µg/mL (≈ 0.156 µM)

Question: How did the MIC [1] turn out when `CCN1CCN(C(=O)N[C@@H](C(=O)N[C@@H]2C(=O)N3[C@@H]2SC(C)(C)[C@@H]3C(=O)O)c2ccccc2)C(=O)C1=O` [PIPERACILLIN] was run?
Answer: 4 µg/mL (≈ 7.73 µM)

Question: What about the MIC (Escherichia coli [2]) of the same molecule?
Answer: 256 µg/mL

Question: And the MIC (Escherichia coli [3])?
Answer: 32 µg/mL

Question: And the MIC (Escherichia coli [4])?
Answer: 256 µg/mL

Question: And the MIC (Escherichia coli [5])?
Answer: 1 µg/mL (≈ 1.93 µM)

Question: And the kcat/Km [6]?
Answer: 200000 M⁻¹ s⁻¹

B1: Extended-spectrum beta-lactamase PER-6 (Aeromonas allosaccharophila), D5HSX5 (protein)
chain: MNVIAKGVFTTTALLMLSLSSWVVSAQSPLLKEQIETIVTGKKATVGVAVWGPDDLEPLLVNPFEKFPMQSVFKMHLAMLVLHQVDQGKLDLNKTVAVNRAAVLQNTWSPMMKDHQGDEFTVTVQQLLQYSVSHSDNVACDLLFELVGGPAALHAYIQSLGIKETEVVANEAQMHADDQVQYKNWTSMKAAAQLLRKFEQKKQLSETSQALLWKWMVETTTGPQRLKGLLPAGTVVAHKTGTSGVRAGKTAATNDIGVIMLPDGRPLLVAVFVKDSAESARTNEAIIAQVAQAAYQFELKKLSAVSPD
Question: For B1, which Km [7] is on record?
Answer: 55 µM

Question: And the kcat [7]?
Answer: 8 s⁻¹

Question: What about the Km [8] of the same molecule?
Answer: 1000 µM

Question: What about the kcat [8] of the same molecule?
Answer: 12 s⁻¹

Question: What about the Km [9] of the same molecule?
Answer: 200 µM

Question: And the kcat [9]?
Answer: 5 s⁻¹

Question: What about the Km [10] of the same molecule?
Answer: 9 µM

Question: What about the kcat [10] of the same molecule?
Answer: 0.4 s⁻¹

Question: What about the Km [11] of the same molecule?
Answer: 20 µM

Question: And the kcat [11]?
Answer: 1 s⁻¹

Question: And the Km [12]?
Answer: 4 µM

Question: What about the kcat [12] of the same molecule?
Answer: 0.1 s⁻¹

Question: And the Km [13]?
Answer: 900 µM

Question: And the kcat [13]?
Answer: 40 s⁻¹

Question: What about the Km [14] of the same molecule?
Answer: 2000 µM

Question: What about the kcat [14] of the same molecule?
Answer: 10 s⁻¹

Question: What about the Km [15] of the same molecule?
Answer: 1500 µM

Question: And the kcat [15]?
Answer: 12 s⁻¹

Question: And the Km [16]?
Answer: 1.5 µM

Question: And the kcat [16]?
Answer: 0.006 s⁻¹

Question: And the Km [17]?
Answer: 10 µM

Question: What about the kcat [17] of the same molecule?
Answer: 0.004 s⁻¹

Question: What about the Km [18] of the same molecule?
Answer: 7 µM

Question: And the kcat [18]?
Answer: 0.002 s⁻¹

Question: What about the Km [19] of the same molecule?
Answer: 40 µM

Question: What about the kcat [19] of the same molecule?
Answer: 3 s⁻¹

Question: And the kcat/Km [20]?
Answer: 145000 M⁻¹ s⁻¹

Question: And the kcat/Km [21]?
Answer: 1e+07 M⁻¹ s⁻¹

Question: What about the kcat/Km [22] of the same molecule?
Answer: 25000 M⁻¹ s⁻¹

Question: And the kcat/Km [23]?
Answer: 50000 M⁻¹ s⁻¹

Question: And the kcat/Km [24]?
Answer: 50000 M⁻¹ s⁻¹

Question: And the kcat/Km [25]?
Answer: 25000 M⁻¹ s⁻¹

Question: And the kcat/Km [26]?
Answer: 45000 M⁻¹ s⁻¹

Question: What about the kcat/Km [27] of the same molecule?
Answer: 5000 M⁻¹ s⁻¹

Question: What about the kcat/Km [28] of the same molecule?
Answer: 8000 M⁻¹ s⁻¹

Question: What about the kcat/Km [29] of the same molecule?
Answer: 4000 M⁻¹ s⁻¹

Question: What about the kcat/Km [30] of the same molecule?
Answer: 400 M⁻¹ s⁻¹

Question: What about the kcat/Km [31] of the same molecule?
Answer: 300 M⁻¹ s⁻¹

Question: And the kcat/Km [32]?
Answer: 7.5e+07 M⁻¹ s⁻¹

Source: ChEMBL document CHEMBL1687755, “PER-6, an extended-spectrum beta-lactamase from Aeromonas allosaccharophila” (Antimicrob Agents Chemother, 2010)
